Converted amounts (≈) assume the structure as drawn.
Assays:
[1] = system: Staphylococcus aureus; assay: Antimicrobial activity against beta-lactamase negative methicillin-susceptible Staphylococcus aureus ATCC 25923 infected in human THP-1 cells assessed as decrease in bacterial growth after 24 hrs at pH 5.5; format: functional, organism-based; conditions: ATCC 25923, THP-1, 24 h
Outline: (§1)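 Bacteria phagocytosed by unactivated human THP-1 macrophages, then incubated 24 h with extracellular antibiotic at about 0.01× to 100× the pH 5.5 broth MIC. CFU per mg cell protein counted against the original inoculum, n = 3. A Hill-equation fit (slope factor 1) gave Emin and Emax, extrapolated to infinitely low and high concentration, and EC50. Static concentration was graphically interpolated.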

[2] = system: Staphylococcus aureus; assay: Antimicrobial activity against hospital acquired methicillin-resistant Staphylococcus aureus ATCC 33591 by broth microdilution method at pH 5.5; format: functional
[3] = system: Staphylococcus aureus; assay: Antimicrobial activity against hospital acquired methicillin-resistant Staphylococcus aureus ATCC 33591 infected in human THP-1 cells assessed as decrease in bacterial count from original inoculum at high compound concentration after 24 hrs at pH 5.5; format: functional; outline: as §1
[4] = system: Staphylococcus aureus; assay: Bacteriostatic activity against hospital acquired methicillin-resistant Staphylococcus aureus N4120210 infected in human THP-1 cells assessed as decrease in bacterial growth after 24 hrs at pH 5.5; format: functional
Outline: (§2)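 Human THP-1 macrophages infected with each S. aureus strain. Cloxacillin added extracellularly at about 0.01× to 100× the broth MIC measured at pH 5.5, with gentamicin 0.5 mg/liter to stop extracellular growth. Incubated 24 h. CFU counted per mg cell protein as change from the post-phagocytosis inoculum, n = 3. Emin, Emax and EC50 from a Hill fit; static concentration by graphical interpolation.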

[5] = system: Staphylococcus aureus; assay: Antimicrobial activity against Panton-valentine leukocidin positive community acquired methicillin-resistant Staphylococcus aureus NRS192 obtained from patient with pneumonia and septic arthritis infected in human THP-1 cells assessed as decrease in bacterial growth after 24 hrs at pH 5.5; format: functional, organism-based; conditions: NRS192, THP-1, 24 h; outline: as §1
[6] = system: Staphylococcus aureus; assay: Antimicrobial activity against hospital acquired methicillin-resistant Staphylococcus aureus N4120032 obtained from wound infection opf patient infected in human THP-1 cells assessed as decrease in bacterial growth after 24 hrs at pH 5.5; format: functional, organism-based; conditions: N4120032, THP-1, 24 h; outline: as §1
[7] = system: Staphylococcus aureus; assay: Antimicrobial activity against hospital acquired methicillin-resistant and vancomycin-intermediate Staphylococcus aureus NRS126 obtained from patient with bloodstream infection by broth microdilution method at pH 7.4; format: functional
Outline: (§3)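 Minimal inhibitory concentration by broth microdilution at pH 7.4, read in mg/liter. The MRSA genotype was confirmed by mecA PCR, and the SCCmec subgroup was assigned by multiplex PCR.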

[8] = system: Staphylococcus aureus; assay: Antimicrobial activity against intracellular beta-lactamase negative methicillin-susceptible Staphylococcus aureus ATCC 25923 infected in human Calu3 cells assessed as decrease in bacterial growth after 24 hrs at pH 7.4; format: functional, organism-based; conditions: ATCC 25923, Calu-3, 24 h
Outline: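 Calu-3 bronchial epithelial cells, grown in uncoated flasks, were infected with 5 × 10⁷ to 1 × 10⁸ bacteria/ml for 2 h, giving 1.5 × 10⁶ to 3.0 × 10⁶ CFU/mg protein after phagocytosis. Cells were then exposed 24 h to a range of cloxacillin concentrations (mg/liter). CFU change per mg protein was measured (n = 3). A Hill fit with slope 1 gave Emax and EC50, and the static concentration was interpolated.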

[9] = system: Staphylococcus aureus; assay: Antimicrobial activity against Panton-valentine leukocidin positive community acquired methicillin-resistant Staphylococcus aureus N4042228 by broth microdilution method at pH 7.4; format: functional; outline: as §3
[10] = system: Staphylococcus aureus; assay: Antimicrobial activity against animal acquired methicillin-resistant Staphylococcus aureus N7112046 infected in human THP-1 cells assessed as decrease in bacterial growth after 24 hrs at pH 5.5; format: functional, organism-based; conditions: N7112046, THP-1, 24 h; outline: as §1
[11] = system: Staphylococcus aureus; assay: Antimicrobial activity against constitutive beta-lactamase negative methicillin-resistant Staphylococcus aureus COL NRS100 by broth microdilution method at pH 5.5; format: functional
[12] = system: Staphylococcus aureus; assay: Antimicrobial activity against Panton-valentine leukocidin positive community acquired methicillin-resistant Staphylococcus aureus N4042228 infected in human THP-1 cells assessed as increase in bacterial count from original inoculum at low compound concentration after 24 hrs at pH 5.5; format: functional; outline: as §1
[13] = system: Staphylococcus aureus; assay: Bacteriostatic activity against Panton-valentine leukocidin positive community acquired methicillin-resistant Staphylococcus aureus N4042228 infected in human THP-1 cells assessed as decrease in bacterial growth after 24 hrs at pH 5.5; format: functional; outline: as §2
[14] = system: Staphylococcus aureus; assay: Antimicrobial activity against intracellular beta-lactamase negative methicillin-susceptible Staphylococcus aureus ATCC 25923 infected in human Calu3 cells assessed as increase in bacterial count from original inoculum at low compound concentration after 24 hrs at pH 7.4; format: functional, Calu-3
Outline: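 Primary human skin keratinocytes or Calu-3 bronchial epithelial cells infected with MSSA ATCC 25923 at 5 × 10⁷ to 1 × 10⁸ bacteria/ml, 2 h internalization. Postphagocytosis inoculum 1.5 × 10⁶ to 3.0 × 10⁶ CFU/mg protein. Cloxacillin concentration range for 24 h; CFU/mg protein change vs. inoculum (n = 3). Hill fit gives Emin/Emax; static concentration by graphical interpolation.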

[15] = system: Staphylococcus aureus; assay: Antimicrobial activity against hospital acquired methicillin-resistant Staphylococcus aureus N4120210 obtained from urinary tract infection of patient infected in human THP-1 cells assessed as decrease in bacterial growth after 24 hrs at pH 5.5; format: functional, organism-based; conditions: N4120210, THP-1, Urine
Outline: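 THP-1 macrophages were infected, then incubated 24 h with cloxacillin at extracellular concentrations from about 0.01× to 100× the MIC measured in broth at pH 5.5, with gentamicin 0.5 mg/liter to block extracellular growth. CFU per mg cell protein were counted as change from the original inoculum (n = 3). A Hill-equation fit gave Emax, EC50 (multiples of MIC) and static concentration.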

[16] = system: Staphylococcus aureus; assay: Antimicrobial activity against hospital acquired methicillin-resistant and vancomycin-intermediate Staphylococcus aureus NRS126 obtained from patient with bloodstream infection by broth microdilution method at pH 5.5; format: functional
[17] = system: Staphylococcus aureus; assay: Bacteriostatic activity against intracellular hospital acquired methicillin-resistant Staphylococcus aureus ATCC 33591 infected in activated human THP-1 cells assessed as decrease in bacterial growth after 24 hrs at pH 7.4; format: functional
Outline: (§4)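 THP-1 cells activated by 24-h culture with phorbol myristate acetate 2 mg/liter, then infected like unactivated THP-1. Cloxacillin dose range in mg/liter for 24 h. CFU per mg cell protein relative to the original inoculum, n = 3. Emin and Emax extrapolated from a Hill fit (slope 1), with EC50 as total drug; static concentration by graphical interpolation.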

[18] = system: Staphylococcus aureus; assay: Antimicrobial activity against intracellular hospital acquired methicillin-resistant Staphylococcus aureus ATCC 33591 infected in activated human THP-1 cells assessed as decrease in bacterial count from original inoculum at high compound concentration after 24 hrs at pH 7.4; format: functional; outline: as §4
[19] = system: Staphylococcus aureus; assay: Antimicrobial activity against hospital acquired methicillin-resistant Staphylococcus aureus N4120210 obtained from urinary tract infection patient by broth microdilution method at pH 5.5; format: functional; conditions: N4120210, Urine
[20] = system: Staphylococcus aureus; assay: Antimicrobial activity against Panton-valentine leukocidin positive community acquired methicillin-resistant Staphylococcus aureus N4042228 infected in human THP-1 cells assessed as decrease in bacterial growth after 24 hrs at pH 5.5; format: functional, organism-based; conditions: N4042228, THP-1, 24 h; outline: as §1
[21] = system: Staphylococcus aureus; assay: Bacteriostatic activity against hospital acquired methicillin-resistant Staphylococcus aureus ATCC 33591 infected in human THP-1 cells assessed as decrease in bacterial growth after 24 hrs at pH 5.5; format: functional; outline: as §2

In the case of `Cc1onc(-c2ccccc2Cl)c1C(=O)N[C@@H]1C(=O)N2[C@@H]1SC(C)(C)[C@@H]2C(=O)O` [CLOXACILLIN], the EC50 [1] was 4.44 ×MIC, the MIC [2] was 0.06 µg/mL (≈ 0.138 µM) and the log10cfu [3] was 0.55. For the same molecule, the Activity [4] was 35.5 ×MIC, the EC50 [5] was 6.07 ×MIC and the EC50 [6] was 9.26 ×MIC. It also gave an MIC [7] of 16 µg/mL (≈ 36.7 µM), an EC50 [8] of 0.52 µg/mL (≈ 1.19 µM) and an MIC [9] of 0.5 µg/mL (≈ 1.15 µM). It also gave an EC50 [10] of 6.99 ×MIC, an MIC [11] of 0.25 µg/mL (≈ 0.574 µM) and a log10cfu [12] of 2.68. The Activity [13] was 45.7 ×MIC, the log10cfu [14] was 3.19 and the EC50 [15] was 8.51 ×MIC. The MIC [16] was 0.06 µg/mL (≈ 0.138 µM), the Activity [17] was 1 mg/L and the log10cfu [18] was 0.7. The MIC [19] was 0.06 µg/mL (≈ 0.138 µM), the EC50 [20] was 10.8 ×MIC and the Activity [21] was 17.8 ×MIC.

— ChEMBL document CHEMBL1649111, “Restoration of susceptibility of intracellular methicillin-resistant Staphylococcus aureus to beta-lactams: comparison of strains, cells, and antibiotics” (Antimicrob Agents Chemother, 2008)
